Results on 17 compounds are retold here after ChEMBL document CHEMBL1129584, “3,3-Dialkyl- and 3-alkyl-3-benzyl-substituted 2-pyrrolidinones: a new class of anticonvulsant agents” (J Med Chem, 1996).

Data set [1] deals with T1, GABA-A receptor; anion channel (Rattus norvegicus) (UniProt O09028+P15431+P18506+P18508+P19969+P20236+P23574+P23576+P28471+P28473+P30191+P62813+P63079+P63138+Q91ZM7+Q9ES14). The experiment in a line: Antagonism (300 uM) induced potentiation of 3 uM Gamma-aminobutyric acid A receptor mediated current by picrotoxin antagonist (alpha-IMGBL) at a dose 3 mM on 5 rat brain cells. The data set is classed as functional, tissue-based. On the set-up: scale not given: the % may be the effect or the level left.

Data set [2] is described as follows: Neurotoxicity in mice was assessed by rotarod test. The data set is classed as toxicity. The following applies: mouse, in vivo.
The target of data set [3] is GABA-A receptor; anion channel. The experiment in a line: Binding affinity for Gamma-aminobutyric acid A receptor from rat brain in the presence of radioligand [35S]- TBPS. In a few lines: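 [35S]TBPS displacement in rat brain membranes (picrotoxin site of GABA-A receptors). Compounds dissolved in DMSO, final DMSO ≤2.5%. IC50 from at least three experiments in triplicate, mean ± SEM.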

Data set [4] is filed under the species Mus musculus. The experiment in a line: Anticonvulsant activity in mice against maximal electroshock (MES) induced tonic hindlimb seizures. The data set is classed as functional. The method in brief: (§1)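 At least four groups of six mice each. Where these could not be calculated, the […] and lowest all-protected doses are given instead.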
(In general: The maximal electroshock test induces tonic seizures with an electrical stimulus.)

Data set [5] can be described thus: Protective index, measure of ratio of TD50 and ED50. The data set is classed as functional. In a few lines:
(§2)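 Protective index calculated as TD50 (rotorod) divided by ED50 in the PTZ or MES mouse seizure test.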

The species named for data set [6] is Mus musculus. The experiment in a line: Anticonvulsant activity in mice against pentylenetetrazole (PTZ) induced clonic seizures. The data set is classed as functional. In a few lines: as §1
The nature of data set [7]: Protective index, measure of ratio of TD50 and ED50 of MES. The data set is classed as functional. The method in brief: as §2
In data set [8] the target is T1, GABA-A receptor; anion channel (Rattus norvegicus). Kind of data set: Induced percentage potentiation of 3 uM GABA-mediated current at rat brain Gamma-aminobutyric acid A receptor (8 cells). The data set is classed as functional.
The target is the same in data set [9]. The experiment in a line: Induced percentage potentiation of 3 uM GABA-mediated current at rat brain Gamma-aminobutyric acid A receptor (8 cells) at 1 mM in the presence of 3 mM alpha-IMGBL (picrotoxin antagonist). The data set is classed as functional.
Data set [10] can be described thus: Protective index, measure of ratio of TD50 and ED50 of PTZ. Format: functional. The method in brief: as §2

Each structure is given as a SMILES string.

On to `CCC1(Cc2ccccc2)CCNC1=O` (stereo unspecified), for which, in [1], the Activity is 98%.

A word on the TD50: it is the dose at which the toxic effect under study appears in half of the subjects. On to `CC1CCNC1=O` (stereo unspecified), for which the TD50 in data set [2] is above 900 mg/kg.

The term IC50 denotes the midpoint of a concentration-inhibition curve. Take `CCC1(C)CCNC1=O` (stereo unspecified): the IC50 in data set [3] was 12.1 mM.

In general, ED50 refers to the midpoint of the dose-response relation. As to `CC1(C)CCNC1=O`, the median effective dose (ED50) in the data set listed under Mus musculus [4] is above 600 mg/kg. In [2], the TD50 is above 600 mg/kg. Besides, the 50% inhibitory concentration (IC50) in data set [3] worked out at 32.4 mM.

For `CCCC(CCC)C(=O)O` [VALPROIC ACID], the PI in [5] was found to be 2.12. For the same compound, the ED50 in the data set filed under Mus musculus [6] was determined as 133 mg/kg.

Consider `CCC1(c2ccccc2)C(=O)NC(=O)NC1=O` [PHENOBARBITAL], for which the PI in data set [5] turned out to be 4. Further, the ED50 in the data set filed under Mus musculus [6] is 22 mg/kg.

Consider `O=C1NCCC1Cc1ccccc1` (stereo unspecified), for which the PI in data set [7] is 3.51. In [2], this compound displayed a TD50 of 144 mg/kg. Further, in [3], the IC50 was found to be 2.44 mM.

On to `CC(C)C1(C)CCNC1=O` (stereo unspecified), for which, in data set [3], the half-inhibitory concentration (IC50) stood at 6.86 mM.

Consider `CCC1CCNC1=O` (stereo unspecified), for which, in data set [3], the half-inhibitory concentration (IC50) was 48.1 mM.

Consider `O=C1CCCS1` [THIOBUTYROLACTONE], for which the half-inhibitory concentration (IC50) in data set [3] is 0.33 mM.

Regarding `CCC1(C)CC(=O)NC1=O` (stereo unspecified) [ETHOSUXIMIDE], in data set [5], the PI came to 2.35. The same compound yielded an ED50 in the data set listed under Mus musculus [6] of 161 mg/kg.

For `CC(C)(C)C1(C)CCNC1=O` (stereo unspecified), in data set [2], the TD50 was above 300 mg/kg. In addition, the half-inhibitory concentration (IC50) in data set [3] came out at 3.26 mM.

Regarding `CCC1(C(C)C)CCNC1=O` (stereo unspecified), the TD50 in [2] was 207 mg/kg. In addition, the IC50 in [3] was 2.62 mM.

Turning to `CCC1(CC)CCNC1=O`, the Activity in data set [8] was 137%; in [9], 108%. Besides, the TD50 in data set [2] stood at 260 mg/kg. Moreover, in data set [3], the IC50 stood at 5.81 mM. Besides, the PI in data set [10] worked out at 5.65.

With `CC1(Cc2ccccc2)CCNC1=O` (stereo unspecified), the IC50 in data set [3] is 0.85 mM.

Compound `O=C1NCCC12CCCC2` registered a TD50 in [2] of 307 mg/kg. Besides, the IC50 in data set [3] was determined as 12.1 mM.

As to `O=C1CCCN1` [2-PYRROLIDONE], the TD50 in [2] was above 900 mg/kg.
